The record followed here is ChEMBL document CHEMBL1938394, “Time-dependent slowly-reversible inhibition of monoamine oxidase A by N-substituted 1,2,3,6-tetrahydropyridines” (Bioorg Med Chem, 2011).

Series [1] addresses T1, Amine oxidase [flavin-containing] A (Homo sapiens, UniProt P21397).
T1 sequence (P21397 whole entry): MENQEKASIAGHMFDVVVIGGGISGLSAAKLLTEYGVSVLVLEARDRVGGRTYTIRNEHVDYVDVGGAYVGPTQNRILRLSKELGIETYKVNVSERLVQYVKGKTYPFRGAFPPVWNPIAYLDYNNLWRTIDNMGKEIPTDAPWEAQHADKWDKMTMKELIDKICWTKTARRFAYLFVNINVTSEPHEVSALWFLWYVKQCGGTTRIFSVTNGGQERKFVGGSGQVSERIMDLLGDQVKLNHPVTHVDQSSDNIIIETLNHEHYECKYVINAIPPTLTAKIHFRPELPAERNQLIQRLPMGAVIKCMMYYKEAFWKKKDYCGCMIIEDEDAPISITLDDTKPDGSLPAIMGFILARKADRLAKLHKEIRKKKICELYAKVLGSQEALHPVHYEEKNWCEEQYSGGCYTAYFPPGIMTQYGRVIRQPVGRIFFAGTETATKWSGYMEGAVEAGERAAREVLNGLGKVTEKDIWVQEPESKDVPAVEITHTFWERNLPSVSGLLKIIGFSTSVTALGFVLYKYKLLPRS
Description: Inhibition of human recombinant MAOA expressed in insect cells using kynuramine substrate after 60 mins.

For series [2], the species on record is Homo sapiens. Description: Selectivity index, ratio of IC50 for human recombinant MAOB to IC50 for human recombinant MAOA. Summed up: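 MAO-A (0.005 mg/mL; 150 μM kynuramine, 60 min, 37 °C, […]) and MAO-B (0.01 mg/mL; 1000 μM benzylamine, 30 min, 37 °C, perchloric acid stop, benzaldehyde by HPLC-UV at 254 nm) in isotonic 0.1 M phosphate pH 7.4. Inhibitor 0–7000 μM. IC50s from sigmoidal log curves in triplicate. SI = MAO-B IC50 / MAO-A IC50.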

For series [3], the target named is T2, Amine oxidase [flavin-containing] B (Homo sapiens, UniProt P27338).
T2 sequence (P27338 whole entry): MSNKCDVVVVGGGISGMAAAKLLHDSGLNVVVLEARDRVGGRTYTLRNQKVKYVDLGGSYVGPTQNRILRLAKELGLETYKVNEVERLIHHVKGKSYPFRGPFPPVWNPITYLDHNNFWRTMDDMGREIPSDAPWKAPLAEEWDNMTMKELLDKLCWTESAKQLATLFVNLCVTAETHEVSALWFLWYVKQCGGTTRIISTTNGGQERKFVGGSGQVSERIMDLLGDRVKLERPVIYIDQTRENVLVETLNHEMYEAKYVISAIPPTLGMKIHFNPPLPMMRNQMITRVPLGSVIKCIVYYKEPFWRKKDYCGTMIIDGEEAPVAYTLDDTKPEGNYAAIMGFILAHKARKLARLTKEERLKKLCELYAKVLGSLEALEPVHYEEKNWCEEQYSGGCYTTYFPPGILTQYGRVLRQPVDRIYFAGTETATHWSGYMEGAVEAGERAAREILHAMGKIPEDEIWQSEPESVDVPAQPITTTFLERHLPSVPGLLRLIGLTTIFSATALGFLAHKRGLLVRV
Description: Inhibition of human recombinant MAOB expressed in insect cells using benzylamine hydrochloride as substrate after 30 mins. Summed up: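 Human recombinant MAO-B (0.01 mg/mL) in 0.1 M isotonic phosphate buffer pH 7.4, inhibitor 0–7000 µM, benzylamine 1000 µM final, 30 min at 37 °C. Stopped with perchloric acid; benzaldehyde measured by reverse-phase HPLC with UV 254 nm. IC50 from sigmoidal log dose–response fit; triplicate, mean ± SD.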

For series [4], the target named is T1, Amine oxidase [flavin-containing] A. Description: Inhibition of human recombinant MAOA expressed in insect cells assessed as oxidation of kynuramine substrate measured after additional substrate added after 90 mins incubation. Conditions: 1.5 h; call rule not given here.
Series [5] has the same target. Description: Inhibition of human recombinant MAOA expressed in insect cells assessed as oxidation of kynuramine substrate at 6 mM measured after additional substrate added after 90 mins incubation. Conditions: 1.5 h. The method in brief: (§1)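 Recombinant human MAO-A incubated with kynuramine, with or without inhibitor. Product formation followed over time. A second equivalent of substrate (150 µM kynuramine) added at 90 min and fresh enzyme added at 120 min.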

The target is the same in series [6]. Description: Mixed noncompetitive inhibition of human recombinant MAO-A assessed as dissociation constant for enzyme-inhibitor-substrate complex by Lineweaver-Burk plot analysis. The method in brief:
(§2)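 Human recombinant MAO-A (0.005 mg/mL) in 0.1 M sodium phosphate pH 7.4 made isotonic with NaCl, 37 °C, 30 min. Initial oxidation rates at four kynuramine levels (50–150 µM) without or with four inhibitor concentrations (range per compound, 5–1000 µM). Ki from Lineweaver–Burk plots and replots by linear regression; triplicate.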

Series [7] shares this target. Description: Mixed noncompetitive inhibition of human recombinant MAO-A assessed as dissociation constant for enzyme-inhibitor complex by Lineweaver-Burk plot analysis. Summed up:
as §2

Series [8] has the same target. Description: Inhibition of human recombinant MAOA expressed in insect cells assessed as oxidation of kynuramine substrate at 6 mM measured after additional enzyme added after 120 mins incubation. The settings on record: 2 h, 6000 µM. Summed up: as §1
Series [9] has the same target. Description: Inhibition of human recombinant MAOA expressed in insect cells assessed as formation of 4-hydroxyquinoline at 0.5 uM preincubated for 1 hr before kynuramine substrate measured after 12 hrs of dialysis. Summed up: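 MAO-A (0.005 mg/mL) in 0.1 M sodium phosphate pH 7.4 made isotonic with NaCl, preincubated 1 h at 37 °C without substrate with inhibitor (final volume 1 mL), then dialyzed overnight at 0 °C against 250 mL buffer. Activity in dialysate read as product formation at 310 nm with 150 μM kynuramine over 60 min at 37 °C. 4-Hydroxyquinoline quantified by calibration curve. Means ± SD, n = 3.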

In the case of `Fc1ccc(CCN2CC=CCC2)cc1`, the values for the concentration for half-maximal inhibition (IC50) in series [1] and in series [3] were 27.3 µM and 5270 µM, respectively. Also, the Ratio IC50 in series [2] worked out at 193. The “inhibition (INH)” value in series [4] was “Not Active”.
As to `CC1=CCN(CCc2ccccc2)CC1`, the “inhibition (INH)” value in series [5] and in series [8] was “Active” each time. For the same compound, the figures for the Ki in [6] and in [7] were 2590 µM and 408 µM, respectively. In addition, the IC50 (in general, the concentration needed to halve the response being measured) in [1] stood at 623 µM; in [3] it was 1250 µM. Also, the Ratio IC50 in series [2] amounted to 2.
Take `COc1ccc(CCN2CC=CCC2)cc1OC`: the concentration for half-maximal inhibition (IC50) in series [1] was 111 µM; in series [3], 1360 µM. Also, the Ratio IC50 in series [2] turned out to be 12.3. In addition, in series [4], the “inhibition (INH)” value is on record as “Not Active”.
For the compound `C#CCN(C)CCCOc1ccc(Cl)cc1Cl` [CLORGILINE], the “inhibition (INH)” value in series [9] is reported as “Active”.
In the case of `Clc1ccc(CCN2CC=CCC2)c(Cl)c1`, the IC50 in series [1] amounted to 6.1 µM; in series [3], 67.2 µM. Also, the Ratio IC50 in [2] is 11.1. The “inhibition (INH)” value in series [4] is on record as “Not Active”.
For `COc1ccc(CCN2CC=CCC2)cc1` the same measures were 12 µM, 96.1 µM, 8 and “Not Active”.
